Experimental data taken from ChEMBL document CHEMBL3994654, “Discovery of phenyl acetamides as potent and selective GPR119 agonists” (Bioorg Med Chem Lett, 2017).
In brackets after ≈: the same amount, converted by molar mass.

Key:
[1] = target: T1, Glucose-dependent insulinotropic receptor (Homo sapiens, UniProt Q8TDV5); assay: Agonist activity at human GPR119 expressed in HEK293 cells assessed as increase in intracellular cAMP level after 60 mins by HTRF assay; assay type: functional, cell-based
T1 sequence (Q8TDV5 whole entry): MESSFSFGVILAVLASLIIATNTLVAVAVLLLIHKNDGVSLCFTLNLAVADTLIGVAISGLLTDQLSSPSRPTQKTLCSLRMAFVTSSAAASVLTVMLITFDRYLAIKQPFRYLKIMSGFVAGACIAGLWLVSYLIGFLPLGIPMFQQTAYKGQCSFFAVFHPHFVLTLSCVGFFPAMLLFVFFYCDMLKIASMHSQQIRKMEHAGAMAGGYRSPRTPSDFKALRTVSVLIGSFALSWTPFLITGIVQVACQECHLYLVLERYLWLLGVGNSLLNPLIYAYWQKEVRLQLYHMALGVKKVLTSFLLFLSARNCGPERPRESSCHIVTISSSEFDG
Method in brief: (§1)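 cAMP stimulation is also given as % control at the top concentration, relative to an internal agonist control set at 100% cAMP stimulation. EC50 values are means of at least 2 independent experiments, except for two compounds.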

[2] = target: T2, Glucose-dependent insulinotropic receptor (Homo sapiens) (UniProt Q8TDV5); assay: Agonist activity at human GPR119 expressed in HEK293 cells assessed as increase in intracellular cAMP level after 60 mins by HTRF assay relative to control; assay type: functional, cell-based
T2 sequence (whole entry): T1 sequence (Q8TDV5 whole entry)
Method in brief: (§2)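 EC50 values are means of at least 2 independent experiments, with a few single determinations. Maximal response is reported as the percentage of cAMP stimulation at the maximal dose tested, normalised to an internal agonist control set as 100%.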

[3] = target: T3, Glucose-dependent insulinotropic receptor (Mus musculus, UniProt Q7TQP3); assay: Agonist activity at mouse GPR119 expressed in CHO cells co-expressing Galpha15 assessed as increase in intracellular cAMP level after 60 mins by HTRF assay; assay type: functional, cell-based; method in brief: as §1
T3 sequence (Q7TQP3 whole entry): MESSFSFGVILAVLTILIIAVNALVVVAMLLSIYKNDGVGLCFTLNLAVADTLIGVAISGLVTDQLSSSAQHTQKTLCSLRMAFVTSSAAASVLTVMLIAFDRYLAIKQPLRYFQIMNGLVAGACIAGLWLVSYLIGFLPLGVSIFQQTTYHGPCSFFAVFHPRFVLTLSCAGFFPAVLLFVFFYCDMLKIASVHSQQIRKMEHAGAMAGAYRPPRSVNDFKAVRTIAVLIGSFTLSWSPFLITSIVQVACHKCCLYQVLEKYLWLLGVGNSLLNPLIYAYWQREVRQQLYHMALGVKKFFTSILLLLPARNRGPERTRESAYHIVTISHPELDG

[4] = target: T4, Glucose-dependent insulinotropic receptor (Mus musculus) (UniProt Q7TQP3); assay: Agonist activity at mouse GPR119 expressed in CHO cells co-expressing Galpha15 assessed as increase in intracellular cAMP level after 60 mins by HTRF assay relative to control; assay type: functional, cell-based; method in brief: as §2
T4 sequence (whole entry): T3 sequence (Q7TQP3 whole entry)

[5] = Kinetic solubility in fasted state simulated intestinal fluid at pH 6.5; assay type: physicochemical; details: read-out: Kinetic_solubility
[6] = target: T5, Voltage-gated inwardly rectifying potassium channel KCNH2 (Homo sapiens, UniProt Q12809)
[7] = Half life in Wistar Han rat at 0.5 mg/kg, iv by LC-MS/MS analysis; assay type: ADME, organism-based; details: in vivo
Rattus norvegicus [8] = assay: Unbound clearance in Wistar Han rat at 0.5 mg/kg, iv by LC-MS/MS analysis; assay type: ADME, organism-based; details: in vivo
[9] = target: T5, Voltage-gated inwardly rectifying potassium channel KCNH2; assay: Inhibition of human ERG by PatchXpress method
Cytochrome P450 3A4 = Cytochrome P450 3A4 (Homo sapiens, UniProt P08684); assay: Inhibition of CYP3A4 (unknown origin); assay type: ADME
[10] = target: T6, Nuclear receptor subfamily 1 group I member 2 (Homo sapiens, UniProt O75469); assay: Activity at human PXR; assay type: ADME
T6 sequence (O75469 whole entry): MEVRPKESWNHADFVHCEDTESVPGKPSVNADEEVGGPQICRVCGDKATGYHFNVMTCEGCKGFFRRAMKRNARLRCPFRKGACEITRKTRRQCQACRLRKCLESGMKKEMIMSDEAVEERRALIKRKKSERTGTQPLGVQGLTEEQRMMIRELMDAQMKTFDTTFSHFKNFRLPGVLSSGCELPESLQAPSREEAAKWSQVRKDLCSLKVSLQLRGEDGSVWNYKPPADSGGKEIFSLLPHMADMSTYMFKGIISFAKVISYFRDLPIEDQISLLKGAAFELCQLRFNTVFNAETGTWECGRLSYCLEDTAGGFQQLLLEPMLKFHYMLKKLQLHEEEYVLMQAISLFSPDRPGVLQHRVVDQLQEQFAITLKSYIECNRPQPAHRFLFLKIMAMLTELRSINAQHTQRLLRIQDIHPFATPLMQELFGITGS

[11] = Solubility in fasted state simulated intestinal fluid using crystalline compound by equilibration method; assay type: physicochemical
[12] = Intrinsic clearance in rat liver microsomes; assay type: ADME, microsome; details: read-out: CLH
[13] = Intrinsic clearance in dog liver microsomes; assay type: ADME, Canis lupus familiaris, microsome; details: read-out: CLH
[14] = Intrinsic clearance in rhesus monkey liver microsomes; assay type: ADME, Macaca mulatta, microsome; details: read-out: CLH
[15] = Intrinsic clearance in human liver microsomes; assay type: ADME, microsome; details: read-out: CLH
[16] = Fraction unbound in rat plasma; assay type: ADME, cell-free
[17] = Fraction unbound in dog plasma; assay type: ADME, cell-free, Canis lupus familiaris
[18] = Fraction unbound in rhesus monkey plasma; assay type: ADME, cell-free, Macaca mulatta
[19] = Fraction unbound in human plasma; assay type: ADME, cell-free
[20] = Plasma clearance in Wistar Han rat at 0.5 mg/kg, iv by LC-MS/MS analysis; assay type: ADME, organism-based
[21] = Plasma clearance in Beagle dog at 0.5 mg/kg, iv by LC-MS/MS analysis; assay type: ADME, organism-based, Canis lupus familiaris
[22] = Plasma clearance in rhesus monkey at 0.5 mg/kg, iv by LC-MS/MS analysis; assay type: ADME, organism-based, Macaca mulatta
[23] = Volume of distribution in Wistar Han rat at 0.5 mg/kg, iv by LC-MS/MS analysis; assay type: ADME, organism-based; details: in vivo
[24] = Volume of distribution in Beagle dog at 0.5 mg/kg, iv by LC-MS/MS analysis; assay type: ADME, organism-based, Canis lupus familiaris; details: in vivo
[25] = Volume of distribution in rhesus monkey at 0.5 mg/kg, iv by LC-MS/MS analysis; assay type: ADME, organism-based, Macaca mulatta; details: in vivo
[26] = Half life in Beagle dog at 0.5 mg/kg, iv by LC-MS/MS analysis; assay type: ADME, organism-based, Canis lupus familiaris; details: in vivo
[27] = Half life in rhesus monkey at 0.5 mg/kg, iv by LC-MS/MS analysis; assay type: ADME, organism-based, Macaca mulatta; details: in vivo
[28] = Oral bioavailability in Wistar Han rat by LC-MS/MS analysis; assay type: ADME, organism-based; details: in vivo
[29] = Oral bioavailability in Beagle dog by LC-MS/MS analysis; assay type: ADME, organism-based, Canis lupus familiaris; details: in vivo
[30] = Oral bioavailability in rhesus monkey by LC-MS/MS analysis; assay type: ADME, organism-based, Macaca mulatta; details: in vivo
[31] = Lipophilicity, log D of the compound at pH 7 by HPLC method; assay type: physicochemical; details: buffer
Rattus norvegicus [32] = assay: Unbound volume of distribution in Wistar Han rat at 0.5 mg/kg, iv by LC-MS/MS analysis; assay type: ADME, organism-based; details: in vivo
Mus musculus = assay: Antidiabetic activity in C57BL/6 Tac mouse assessed as maximum decrease in blood glucose AUC administered via oral gavage 30 mins prior to oral glucose load measured at 20 to 60 mins post glucose challenge by OGTT; assay type: functional; details: C57BL/6, po, read-out: MED
Method in brief: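 Eleven-week-old lean C57BL/6 Tac mice (n = 8/group) were fasted overnight and dosed by oral gavage in PEG400/23.5% HPBCD (15/85 v/v). Oral glucose (3 g/kg) was given 30 min later. Tail-nick glucometer glucose at 0, 20, 40, 60 min; glucose AUC per mouse, expressed as % change vs vehicle, with t-test or one-way ANOVA. Dose titration gave the minimal dose for maximal efficacy.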

[33] = Drug uptake in C57BL/6 Tac mouse blood at 0.1 mg/kg, po via gavage measured at 90 mins post dose; assay type: ADME, organism-based; details: whole blood, read-out: Drug uptake
Method in brief: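 Blood drug concentration was taken at 90 min after an oral 0.1 mpk dose in mice, within oGTT dose-titration PK/PD studies.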

[34] = Agonist activity at rhesus monkey GPR119; set-up: species or system Macaca mulatta
[35] = Ratio of drug level in C57BL/6 Tac mouse blood to plasma at 0.1 mg/kg, po via gavage measured at 90 mins post dose; assay type: ADME, organism-based; details: blood and plasma

T5 sequence (Q12809 whole entry): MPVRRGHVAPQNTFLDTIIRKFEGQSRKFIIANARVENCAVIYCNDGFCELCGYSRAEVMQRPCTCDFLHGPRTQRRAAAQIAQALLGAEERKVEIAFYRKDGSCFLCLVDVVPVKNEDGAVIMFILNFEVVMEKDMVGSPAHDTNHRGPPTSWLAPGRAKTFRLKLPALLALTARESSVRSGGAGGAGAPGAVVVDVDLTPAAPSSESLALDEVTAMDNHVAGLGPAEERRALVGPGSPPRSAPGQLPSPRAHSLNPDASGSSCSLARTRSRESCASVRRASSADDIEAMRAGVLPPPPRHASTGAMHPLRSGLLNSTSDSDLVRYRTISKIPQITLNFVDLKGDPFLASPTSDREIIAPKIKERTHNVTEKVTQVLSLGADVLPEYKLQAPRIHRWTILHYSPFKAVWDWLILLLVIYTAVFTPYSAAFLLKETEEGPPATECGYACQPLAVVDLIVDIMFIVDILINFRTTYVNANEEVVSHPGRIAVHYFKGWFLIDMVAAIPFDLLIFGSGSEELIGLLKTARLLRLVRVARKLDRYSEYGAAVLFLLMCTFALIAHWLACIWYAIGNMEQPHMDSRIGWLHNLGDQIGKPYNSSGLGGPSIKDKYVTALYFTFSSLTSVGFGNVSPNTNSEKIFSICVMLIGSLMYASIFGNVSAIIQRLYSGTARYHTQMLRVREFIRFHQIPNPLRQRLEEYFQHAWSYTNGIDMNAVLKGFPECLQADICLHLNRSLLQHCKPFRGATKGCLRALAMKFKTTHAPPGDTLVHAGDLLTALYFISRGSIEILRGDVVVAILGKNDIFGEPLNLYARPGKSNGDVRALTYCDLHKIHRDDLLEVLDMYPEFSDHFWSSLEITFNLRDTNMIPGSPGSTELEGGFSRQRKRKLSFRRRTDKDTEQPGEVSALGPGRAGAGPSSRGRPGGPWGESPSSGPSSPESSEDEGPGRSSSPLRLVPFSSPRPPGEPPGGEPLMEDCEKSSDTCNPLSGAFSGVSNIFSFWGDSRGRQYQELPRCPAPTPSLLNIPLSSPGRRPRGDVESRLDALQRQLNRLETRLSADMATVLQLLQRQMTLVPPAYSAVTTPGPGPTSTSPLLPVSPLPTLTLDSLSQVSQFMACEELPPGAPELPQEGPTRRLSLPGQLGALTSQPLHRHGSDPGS
Sequence of Cytochrome P450 3A4 (P08684 whole entry): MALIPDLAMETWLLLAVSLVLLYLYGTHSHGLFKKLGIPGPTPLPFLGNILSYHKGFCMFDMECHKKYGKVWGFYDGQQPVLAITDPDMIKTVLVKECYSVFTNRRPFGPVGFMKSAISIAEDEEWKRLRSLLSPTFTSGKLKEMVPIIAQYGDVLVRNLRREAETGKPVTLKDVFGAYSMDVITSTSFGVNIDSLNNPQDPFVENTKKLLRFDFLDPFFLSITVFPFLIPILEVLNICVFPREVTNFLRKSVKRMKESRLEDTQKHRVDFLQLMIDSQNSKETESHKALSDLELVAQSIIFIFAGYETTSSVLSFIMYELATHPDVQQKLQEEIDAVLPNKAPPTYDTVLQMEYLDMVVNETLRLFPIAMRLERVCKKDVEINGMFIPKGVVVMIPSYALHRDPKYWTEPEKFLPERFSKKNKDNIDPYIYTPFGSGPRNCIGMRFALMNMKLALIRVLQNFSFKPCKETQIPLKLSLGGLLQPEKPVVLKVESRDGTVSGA

Work on `O=C(Cc1ccc(OCC[C@@H]2C[C@@H]2C2CCN(c3ncc(Cl)cn3)CC2)cc1F)N1CCCCC1` yielded an EC50 [1] of 1.5 nM, an Activity [2] of 116% and an EC50 [3] of 2.2 nM. The Activity [4] was 92%, the solubility kinetic [5] was 124 µM (≈ 62.1 µg/mL) and the IC50 [6] was 3300 nM.

With `CCc1cnc(N2CCC([C@H]3C[C@H]3CCOc3ccc(CC(=O)N4CCC4)c(F)c3)CC2)nc1` the EC50 [1] was 0.4 nM, the Activity [2] was 103% and the EC50 [3] was 0.84 nM. It also gave an Activity [4] of 111%, a solubility kinetic [5] of 140 µM (≈ 65.3 µg/mL) and an IC50 [6] of 3200 nM.

Work on `CC(C)c1noc(N2CCC([C@H]3C[C@H]3CCOc3ccc(CC(=O)N4CCC4)c(F)c3)CC2)n1` yielded an EC50 [1] of 2 nM, an Activity [2] of 78% and an EC50 [3] of 6.7 nM. The Activity [4] was 102%, the solubility kinetic [5] was 126 µM (≈ 59.3 µg/mL) and the half-life [7] was 1.8 h. It also gave an IC50 [6] of 7000 nM.

For `COCc1cnc(N2CCC([C@H]3C[C@H]3CCOc3cc(F)c(CC(=O)N4CCC4)c(F)c3)CC2)nc1`, the EC50 [1] was 0.2 nM, the Activity [2] was 91% and the EC50 [3] was 0.8 nM. For the same compound, the Activity [4] was 116%, the solubility kinetic [5] was 139 µM (≈ 69.6 µg/mL) and the CL free (Rattus norvegicus [8]) was 430 mL/min/kg. The IC50 [9] was 12000 nM, the IC50 (Cytochrome P450 3A4) was greater than 50000 nM and the EC50 [10] was greater than 30000 nM. It also gave a solubility thermodynamic [11] of 51 µg/mL (≈ 102 µM), a CLint scaled [12] of 189 mL/min/kg and a CLint scaled [13] of 39 mL/min/kg. The CLint scaled [14] was 44 mL/min/kg, the CLint scaled [15] was 39 mL/min/kg and the fraction unbound [16] was 0.067. For the same compound, the fraction unbound [17] was 0.055, the fraction unbound [18] was 0.08 and the fraction unbound [19] was 0.038. For the same compound, the clearance [20] was 29 mL/min/kg, the clearance [21] was 2 mL/min/kg and the clearance [22] was 14 mL/min/kg. For the same compound, the Vd [23] was 4.8 L/kg, the Vd [24] was 4.3 L/kg and the Vd [25] was 3.5 L/kg. The half-life [7] was 3.5 h, the half-life [26] was 29 h and the half-life [27] was 7.6 h. It also gave a bioavailability [28] of 80%, a bioavailability [29] of 55% and a bioavailability [30] of 44%. For the same compound, the logD [31] was 4.1, the Vdu (Rattus norvegicus [32]) was 72 L/kg and the minimal effective dose (Mus musculus) was 0.1 mg/kg. For the same compound, the concentration at 1.5 h [33] was 10 nM, the EC50 [34] was 0.1 nM and the blood plasma ratio at 1.5 h [35] was 0.55. The IC50 [6] was 9100 to 9200 nM.

Work on `O=C(Cc1ccc(OCC[C@@H]2C[C@@H]2C2CCN(c3ncc(Cl)cn3)CC2)cc1F)N1CC(O)C1` yielded an EC50 [1] of 0.8 nM, an Activity [2] of 89% and an EC50 [3] of 6.7 nM. For the same compound, the Activity [4] was 110%, the solubility kinetic [5] was 144 µM (≈ 70.4 µg/mL) and the half-life [7] was 3.5 h.

Compound `O=C(Cc1ccc(OCC[C@@H]2C[C@@H]2C2CCN(c3ncc(Cl)cn3)CC2)cc1)NC1CC1` has an EC50 [1] of 1.8 nM, an Activity [2] of 104% and an EC50 [3] of 1.5 nM. For the same compound, the Activity [4] was 91%, the solubility kinetic [5] was 22 µM (≈ 10 µg/mL) and the IC50 [6] was greater than 60000 nM.
